In brackets after ≈: the same amount, converted by molar mass.
Tests used:
Acinetobacter baumannii [1] = test: Antibacterial activity against carbapenem resistant Acinetobacter baumannii by broth microdilution method; type: functional; conditions: Acinetobacter baumannii; for MIC: read-out: MIC
How it was run: (§1)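 MICs were determined by CLSI broth methods, except that organisms were grown in brain–heart–infusion medium. The panel comprised wild-type and resistant E. coli and A. baumannii strains, including 12 strains whose details are given by reference.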

[2] = Fraction unbound in mouse plasma at 1 uM by equilibrium dialysis method; type: ADME, cell-free
Escherichia coli [3] = test: Antibacterial activity against quinolone resistance Escherichia coli isolate ELZ4251 harboring gyrA/parC mutant by CLSI M100-S17 protocol based method; type: functional
Escherichia coli [4] = test: Antibacterial activity against wild type Escherichia coli ATCC 25922 by CLSI M100-S17 protocol based method; type: functional
Acinetobacter baumannii [5] = test: Antibacterial activity against fluoroquinolone resistant Acinetobacter baumannii isolate MMX2240 by CLSI M100-S17 protocol based method; type: functional
Acinetobacter baumannii [6] = test: Antibacterial activity against beta-lactam resistant Acinetobacter baumannii by broth microdilution method; type: functional; conditions: Acinetobacter baumannii; for MIC: read-out: MIC; how it was run: as §1
Escherichia coli [7] = test: Antibacterial activity against fluoroquinolone resistant Escherichia coli SKM18 by CLSI M100-S17 protocol based method; type: functional
Acinetobacter baumannii [8] = test: Antibacterial activity against wild type Acinetobacter baumannii ATCC BAA-747 by CLSI M100-S17 protocol based method; type: functional
Acinetobacter baumannii [9] = test: Antibacterial activity against multidrug resistant Acinetobacter baumannii by broth microdilution method; type: functional; conditions: Acinetobacter baumannii; for MIC: read-out: MIC; how it was run: as §1
Acinetobacter baumannii [10] = test: Antibacterial activity against wild type Acinetobacter baumannii by broth microdilution method; type: functional; how it was run: as §1
Escherichia coli [11] = test: Antibacterial activity against Escherichia coli infected in cyclophosphamide treated neutropenic CD1 mouse septicemia model assessed as mouse survival at 20 mg/kg, iv dosed at 1 hr post infection followed by redosing at 5 hrs post infection measured at 96 hrs post infection relative to control; type: functional
How it was run: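 Female CD-1 mice were made neutropenic with cyclophosphamide ip, 150 mg/kg on day −4 and 100 mg/kg on day −1. […] Compound was given iv in 3% DMSO/saline at 1 and 5 h postinfection, n = 6 per group. Percent survival was scored at 96 h postinfection.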

Escherichia coli [12] = test: Antibacterial activity against multidrug resistant Escherichia coli by broth microdilution method; type: functional; conditions: Escherichia coli; for MIC: read-out: MIC; how it was run: as §1
Escherichia coli [13] = test: Selectivity ratio of MIC for wild type Escherichia coli ATCC 25922 in presence of HSA to MIC for wild type Escherichia coli ATCC 25922; type: functional
Escherichia coli [14] = test: Antibacterial activity against quinolone resistant Escherichia coli by broth microdilution method; type: functional; conditions: Escherichia coli; for MIC: read-out: MIC; how it was run: as §1
Escherichia coli [15] = test: Antibacterial activity against beta-lactam resistant Escherichia coli by broth microdilution method; type: functional; conditions: Escherichia coli; for MIC: read-out: MIC; how it was run: as §1
Escherichia coli [16] = test: Antibacterial activity against aminoglycoside resistant Escherichia coli by broth microdilution method; type: functional; conditions: Escherichia coli; for MIC: read-out: MIC; how it was run: as §1
Escherichia coli [17] = test: Antibacterial activity against wild type Escherichia coli ATCC 25922 in presence of HSA by CLSI M100-S17 protocol based method; type: functional
Klebsiella pneumoniae = test: Antibacterial activity against wild type Klebsiella pneumoniae ATCC 35657 by CLSI M100-S17 protocol based method; type: functional
Acinetobacter baumannii [18] = test: Antibacterial activity against quinolone resistant Acinetobacter baumannii by broth microdilution method; type: functional; conditions: Acinetobacter baumannii; for MIC: read-out: MIC; how it was run: as §1
Acinetobacter baumannii [19] = test: Antibacterial activity against aminoglycoside resistant Acinetobacter baumannii by broth microdilution method; type: functional; conditions: Acinetobacter baumannii; for MIC: read-out: MIC; how it was run: as §1
Escherichia coli [20] = test: Antibacterial activity against wild type Escherichia coli by broth microdilution method; type: functional; how it was run: as §1
Mus musculus [21] = test: Terminal half life in CD1 mouse plasma at 10 mg/kg, iv by LC-MS/MS analysis; type: ADME, organism-based; conditions: in vivo
Mus musculus [22] = test: Volume of distribution at steady state in CD1 mouse plasma at 10 mg/kg, iv by LC-MS/MS analysis; type: ADME, organism-based; conditions: in vivo
Mus musculus [23] = test: AUC (0 to 24 hrs) in CD1 mouse plasma at 10 mg/kg, iv by LC-MS/MS analysis; type: ADME, organism-based; parameters: time < 24 hr, dose 10 mg/kg, route intravenous; conditions: in vivo
How it was run: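 CD-1 mice given a single 10 mg/kg iv dose (n = 3), in either 10% DMSO plus 1% Tween 80 in pH 8.0 phosphate buffer or 20% (2-hydroxypropyl)-β-cyclodextrin in pH 4.0 citrate buffer; plasma exposure measured.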

[24] = Oral bioavailability in CD1 mouse plasma by LC-MS/MS analysis; type: ADME, organism-based

SMILES: Cn1c(CN2CCCC2)cc2cc3c(cc21)OCCc1c-3[nH]c(=O)c(C(=O)O)c1O
- MIC50 (Acinetobacter baumannii [1]): 2 µg/mL (≈ 4.88 µM)
- MIC90 (Acinetobacter baumannii [1]): 8 µg/mL (≈ 19.5 µM)
- MIC (Acinetobacter baumannii [1]): 0.12 to 16 µg/mL (≈ 0.293 to 39.1 µM)
- Fu [2]: 0.18
- MIC (Escherichia coli [3]): 3.1 µg/mL (≈ 7.57 µM)
- MIC (Escherichia coli [4]): 2 µg/mL (≈ 4.88 µM)
- MIC (Acinetobacter baumannii [5]): 7.8 µg/mL (≈ 19.1 µM)
- MIC50 (Acinetobacter baumannii [6]): 2 µg/mL (≈ 4.88 µM)
- MIC90 (Acinetobacter baumannii [6]): 8 µg/mL (≈ 19.5 µM)
- MIC (Acinetobacter baumannii [6]): 0.12 to 16 µg/mL (≈ 0.293 to 39.1 µM)
- MIC (Escherichia coli [7]): 1 µg/mL (≈ 2.44 µM)
- MIC (Acinetobacter baumannii [8]): 3.9 µg/mL (≈ 9.53 µM)
- MIC50 (Acinetobacter baumannii [9]): 2 µg/mL (≈ 4.88 µM)
- MIC90 (Acinetobacter baumannii [9]): 8 µg/mL (≈ 19.5 µM)
- MIC (Acinetobacter baumannii [9]): 0.12 to 16 µg/mL (≈ 0.293 to 39.1 µM)
- MIC50 (Acinetobacter baumannii [10]): 2 µg/mL (≈ 4.88 µM)
- MIC90 (Acinetobacter baumannii [10]): 8 µg/mL (≈ 19.5 µM)
- survival at 20 mg/kg (Escherichia coli [11]): 83%
- MIC50 (Escherichia coli [12]): 0.5 µg/mL (≈ 1.22 µM)
- MIC90 (Escherichia coli [12]): 1 µg/mL (≈ 2.44 µM)
- MIC (Escherichia coli [12]): 0.25 to 1 µg/mL (≈ 0.611 to 2.44 µM)
- Ratio (Escherichia coli [13]): 2 - 4
- MIC50 (Escherichia coli [14]): 0.5 µg/mL (≈ 1.22 µM)
- MIC90 (Escherichia coli [14]): 1 µg/mL (≈ 2.44 µM)
- MIC (Escherichia coli [14]): 0.25 to 1 µg/mL (≈ 0.611 to 2.44 µM)
- MIC50 (Escherichia coli [15]): 0.5 µg/mL (≈ 1.22 µM)
- MIC90 (Escherichia coli [15]): 1 µg/mL (≈ 2.44 µM)
- MIC (Escherichia coli [15]): 0.25 to 1 µg/mL (≈ 0.611 to 2.44 µM)
- MIC50 (Escherichia coli [16]): 0.5 µg/mL (≈ 1.22 µM)
- MIC90 (Escherichia coli [16]): 1 µg/mL (≈ 2.44 µM)
- MIC (Escherichia coli [16]): 0.25 to 1 µg/mL (≈ 0.611 to 2.44 µM)
- MIC (Escherichia coli [17]): 3.9 µg/mL
- MIC (Klebsiella pneumoniae): 2 µg/mL (≈ 4.88 µM)
- MIC50 (Acinetobacter baumannii [18]): 2 µg/mL (≈ 4.88 µM)
- MIC90 (Acinetobacter baumannii [18]): 8 µg/mL (≈ 19.5 µM)
- MIC (Acinetobacter baumannii [18]): 0.12 to 16 µg/mL (≈ 0.293 to 39.1 µM)
- MIC50 (Acinetobacter baumannii [19]): 2 µg/mL (≈ 4.88 µM)
- MIC90 (Acinetobacter baumannii [19]): 8 µg/mL (≈ 19.5 µM)
- MIC (Acinetobacter baumannii [19]): 0.12 to 16 µg/mL (≈ 0.293 to 39.1 µM)
- MIC50 (Escherichia coli [20]): 0.5 µg/mL (≈ 1.22 µM)
- MIC90 (Escherichia coli [20]): 1 µg/mL (≈ 2.44 µM)

SMILES: CC(C)NCc1cc2cc3c(cc2n1C)CCCc1c-3[nH]c(=O)c(C(=O)O)c1O
- beta t1/2 (Mus musculus [21]): 11 h
- Vdss (Mus musculus [22]): 69 L/kg
- MIC50 (Acinetobacter baumannii [1]): 2 µg/mL (≈ 5.06 µM)
- MIC90 (Acinetobacter baumannii [1]): 16 µg/mL (≈ 40.5 µM)
- MIC (Acinetobacter baumannii [1]): 0.25 to 32 µg/mL (≈ 0.632 to 80.9 µM)
- Fu [2]: 0.16
- AUC (Mus musculus [23]): 1810 ng·h/mL
- MIC (Escherichia coli [3]): 1.6 µg/mL (≈ 4.05 µM)
- MIC (Escherichia coli [4]): 0.78 µg/mL (≈ 1.97 µM)
- MIC (Acinetobacter baumannii [5]): 0.78 µg/mL (≈ 1.97 µM)
- MIC50 (Acinetobacter baumannii [6]): 2 µg/mL (≈ 5.06 µM)
- MIC90 (Acinetobacter baumannii [6]): 16 µg/mL (≈ 40.5 µM)
- MIC (Acinetobacter baumannii [6]): 0.25 to 32 µg/mL (≈ 0.632 to 80.9 µM)
- MIC (Escherichia coli [7]): 0.39 µg/mL (≈ 0.986 µM)
- MIC (Acinetobacter baumannii [8]): 0.78 µg/mL (≈ 1.97 µM)
- MIC50 (Acinetobacter baumannii [9]): 2 µg/mL (≈ 5.06 µM)
- MIC90 (Acinetobacter baumannii [9]): 16 µg/mL (≈ 40.5 µM)
- MIC (Acinetobacter baumannii [9]): 0.25 to 32 µg/mL (≈ 0.632 to 80.9 µM)
- MIC50 (Acinetobacter baumannii [10]): 2 µg/mL (≈ 5.06 µM)
- MIC90 (Acinetobacter baumannii [10]): 16 µg/mL (≈ 40.5 µM)
- survival at 20 mg/kg (Escherichia coli [11]): 83%
- MIC50 (Escherichia coli [12]): 0.5 µg/mL (≈ 1.26 µM)
- MIC90 (Escherichia coli [12]): 1 µg/mL (≈ 2.53 µM)
- MIC (Escherichia coli [12]): 0.25 to 1 µg/mL (≈ 0.632 to 2.53 µM)
- Ratio (Escherichia coli [13]): 4 - 16
- MIC50 (Escherichia coli [14]): 0.5 µg/mL (≈ 1.26 µM)
- MIC90 (Escherichia coli [14]): 1 µg/mL (≈ 2.53 µM)
- MIC (Escherichia coli [14]): 0.25 to 1 µg/mL (≈ 0.632 to 2.53 µM)
- bioavailability [24]: 44%
- MIC50 (Escherichia coli [15]): 0.5 µg/mL (≈ 1.26 µM)
- MIC90 (Escherichia coli [15]): 1 µg/mL (≈ 2.53 µM)
- MIC (Escherichia coli [15]): 0.25 to 1 µg/mL (≈ 0.632 to 2.53 µM)
- MIC50 (Escherichia coli [16]): 0.5 µg/mL (≈ 1.26 µM)
- MIC90 (Escherichia coli [16]): 1 µg/mL (≈ 2.53 µM)
- MIC (Escherichia coli [16]): 0.25 to 1 µg/mL (≈ 0.632 to 2.53 µM)
- MIC (Escherichia coli [17]): 3.1 µg/mL
- MIC (Klebsiella pneumoniae): 0.78 µg/mL (≈ 1.97 µM)
- MIC50 (Acinetobacter baumannii [18]): 2 µg/mL (≈ 5.06 µM)
- MIC90 (Acinetobacter baumannii [18]): 16 µg/mL (≈ 40.5 µM)
- MIC (Acinetobacter baumannii [18]): 0.25 to 32 µg/mL (≈ 0.632 to 80.9 µM)
- MIC50 (Acinetobacter baumannii [19]): 2 µg/mL (≈ 5.06 µM)
- MIC90 (Acinetobacter baumannii [19]): 16 µg/mL (≈ 40.5 µM)
- MIC (Acinetobacter baumannii [19]): 0.25 to 32 µg/mL (≈ 0.632 to 80.9 µM)
- MIC50 (Escherichia coli [20]): 0.5 µg/mL (≈ 1.26 µM)
- MIC90 (Escherichia coli [20]): 1 µg/mL (≈ 2.53 µM)
